Bioassay records: PubChem, several laboratories
The list is not random: actives were taken first. Their share in the collection is about 9.5%.
D1 allo mod – allosteric modulators of human D1 dopamine receptor; P21728; HEK293 D1, CRE-luciferase, dopamine EC30 potentiation; actives deviate in either direction; B-score at 10 µM; 58,000 tested, 5.9% active;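 active = luminescence count or its row- and column-corrected plate score outside the 99.7% band of the plate's sample wells, on either side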
Target sequence (P21728 whole entry, looked up): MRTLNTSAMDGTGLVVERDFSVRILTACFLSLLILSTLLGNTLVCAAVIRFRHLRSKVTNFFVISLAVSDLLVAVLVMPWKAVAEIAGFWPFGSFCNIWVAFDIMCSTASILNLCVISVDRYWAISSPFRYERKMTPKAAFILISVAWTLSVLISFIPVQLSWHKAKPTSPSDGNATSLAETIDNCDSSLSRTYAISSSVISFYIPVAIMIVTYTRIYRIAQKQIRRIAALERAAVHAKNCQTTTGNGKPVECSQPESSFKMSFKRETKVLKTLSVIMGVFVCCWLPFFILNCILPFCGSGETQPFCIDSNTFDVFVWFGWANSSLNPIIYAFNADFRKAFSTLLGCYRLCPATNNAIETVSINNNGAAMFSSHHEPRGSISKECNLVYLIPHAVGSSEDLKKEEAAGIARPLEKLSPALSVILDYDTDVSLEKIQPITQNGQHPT
mHtt clearance – compounds clearing mutant huntingtin protein; inhibition, % at 1.5 µM; HeLa Exon1htt(103Q)mCFP, aggregate imaging; zero = plate's median compound well; 47,000 tested, 0.42% active;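 active = inhibition of aggregate fluorescence above about 70%, also judged a hit by eye on the cell image, limit read from the data, passing the limit was not always enough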;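 also: cells exposed to compound for three days before fixation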
HEK293 NFkB inh – inhibitors of the PMA/ionomycin-induced NF-kB reporter in HEK293 cells; HEK-293 NF-kB luciferase reporter, luminescence; inhibition, % at 3 µM; 62,000 tested, 0.21% active; AID 465;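 active = inhibition above the mean of all tested compounds plus 3 SD, cut at about 40% in these data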;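 also: 0% = stimulated DMSO wells and 100% = 10 µM reference inhibitor 5653914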
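System – HEK-293 cells with stable firefly luciferase reporter driven by four HIV NF-kB elements · Doses – one dose, 3 µM · Schedule – 1 h compound pre-incubation, 16 h PMA/ionomycin at 37 °C · Technique – luminescence from luciferase substrate reagent · Measure – percent inhibition normalized per plate to DMSO and reference-inhibitor controls · Replicates – tested once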
Jurkat tox 60K – cytotoxicity toward Jurkat cells. Jurkat E6.1 viability, ATP luminescence, 48 h. inhibition, % at 4 µM. 56,000 tested, 1.2% active. AID 463;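 active = inhibition above the mean inhibition of all tested compounds plus 3 SD, cut at about 28% in these data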
M1 agonist – M1 muscarinic receptor agonism | CHO-M1 cells, Fluo-4 calcium fluorescence, agonist mode; stronger effect = higher value | B-score at 10 µM | 64,000 tested, 3% active | AID 626;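 active = fluorescence rise, raw or as B-score row- and column-corrected plate score, outside the 99.7% band of its plate's samples, either direction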
M1 antagonist – M1 muscarinic receptor (rat) antagonism; P08482; AID 628; B-score at 10 µM; CHO-M1 cells, Fluo-4 calcium, ACh EC80 antagonist mode; stronger effect = lower value; 64,000 tested, 3.4% active;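 active = calcium fluorescence response, raw or row-and-column corrected B-score, differing from the plate sample mean either way at a set confidence level, mostly lower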
D1 mod confirm – confirmation of human D1 dopamine receptor allosteric modulators; AID 642; HEK293 D1 CRE-luciferase, dopamine EC30 potentiation; stronger effect = higher value; 2,200 tested, 88% active; shares compounds with D1 allo mod; luminescence at 10 µM;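 active = luminescence in either of two replicates above the same-plate mean plus 3 SD of the low-dose dopamine control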
D1 ag no DA – activates D1 CRE-luciferase signal without dopamine present | luminescence at 10 µM | AID 646 | shares compounds with D1 allo mod | HEK293 D1 CRE-luciferase, luminescence, no dopamine; stronger effect = higher value | 1,900 tested, 0.8% active; in the data active = luminescence above about 3900
Isoprot counter – counter-screen for D1 modulators: isoproterenol response in HEK293 cells; shares compounds with D1 allo mod; HEK293 D1 CRE-luciferase, isoproterenol EC30 counter-screen; stronger effect = higher value; luminescence at 10 µM; 2,200 tested, 63% active;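 active = luminescence in either replicate above plate mean of wells with a partly effective reference agonist dose plus 3 SD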;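 also: isoproterenol raises cAMP through native beta-adrenoceptor Gs so signal bypasses D1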
An asterisk follows results filed as active; · = no result given.

SMILES	D1 allo mod	mHtt clearance	HEK293 NFkB inh	Jurkat tox 60K	M1 agonist	M1 antagonist	D1 mod confirm	D1 ag no DA	Isoprot counter
O=C(CN1C(=O)NC2(CCCc3ccccc32)C1=O)N1CCc2ccccc2C1 (stereo unspecified)	0.581	·	29.4	3.7	-0.43	0.244	·	·	·
Nc1[nH]nc2nc(N3CCCC3)nc(-c3ccccc3)c12	15.4*	·	5.4	·	-0.0306	0.2	18304*	1740	3664*
O=S(=O)(N/N=C/c1ccc(Cl)cc1)c1ccc(Cc2ncc(C(F)(F)F)cc2Cl)s1	·	22.9	·	·	·	·	·	·	·
O=C(Cn1cnc2scc(-c3ccccc3)c2c1=O)N1CCOCC1	1.27	·	9.3	11.9	-0.336	0.233	·	·	·
CCOc1ccc(-c2[nH]ncc2-c2ccc(OC)c(OC)c2)c(O)c1	5.23*	·	33.0	91.5*	0.501	0.0435	13188*	1944	3552*
COc1cc(OC)cc(C(=O)Nn2cc(C(=O)N3CCN(C)CC3)c3ccccc3c2=O)c1	2.91*	3.0	9.3	·	0	0	5944*	1800	2708
O=c1oc2ccccc2c2c1ncn2C1CCCCC1	7.4*	58.8	17.1	8.1	-0.424	0	20596*	1756	4072*
CCOC(=O)N1CCC2(CC1)C(C#N)=C(N)OC1=C2C(=O)CC(C)C1 (stereo unspecified)	·	-27.9	·	·	·	·	·	·	·
CCc1nnc(NC(=O)c2ccncc2)s1	2.75*	·	-8.3	4.6	0.46	0.0629	4640	1208	2180
COc1ccc(CNC(=O)C(C)OC(=O)c2cccn2C)cc1 (stereo unspecified)	-0.0932	·	2.2	2.2	0.705	0.254	·	·	·
CCN1C(=O)/C(=C/N2CC(C)CC(C)C2)SC1=S (stereo unspecified)	1.22	13.2	16.1	-3.5	-1.11	-0.956	·	·	·
CCOC(=O)C1=C(C)Nc2nc(SC)nn2C1c1ccc(C(=O)OC)cc1 (stereo unspecified)	4*	·	5.0	-4.5	0.438	-0.136	8432*	1672	2952
N#Cc1ccc(-c2ccc(OCC(O)Cn3nnc4ccccc43)cc2)cc1 (stereo unspecified)	·	-118.9	·	·	-0.00988	-0.017	·	·	·
Cc1noc(NS(=O)(=O)c2ccc(N/C=C/C(=O)c3ccc4c(c3)OCO4)cc2)c1C	8.47*	-30.8	-10.2	6.6	0.612	0.0516	13260*	1840	3108*
COCCNC(=O)C(C)N(c1ccc(Oc2ccccc2)cc1)S(C)(=O)=O (stereo unspecified)	0.078	·	8.6	1.3	0.00893	-0.129	·	·	·
Cc1noc(/C=C/N(C)C)c1S(=O)(=O)N(C)CC(=O)N1CCc2ccccc21	-0.654	39.9	-2.5	3.5	0.524	-0.00521	·	·	·
CCN(CC(=O)NC1CCCCCC1)S(=O)(=O)c1ccccc1	6.74*	·	3.0	3.1	0.794	-0.965	4392	1572	3128
O=C(c1cccc(-c2nnc(-c3ccccc3)o2)c1)N1CCCCC1	7.88*	13.6	-28.9	-1.7	0.156	0	12576*	1552	2964*
CCOc1ccc2cc(C#N)c(SCC(=O)N3CCCC3)nc2c1	1.98	-12.0	1.1	4.6	1.81	0.52	·	·	·
COc1ccccc1-n1nnnc1SCc1cc2c(cc1Br)OCO2	·	21.8	-0.4	3.3	0.0049	0.0835	·	·	·
Fc1cccc(Cl)c1CSc1nnnn1-c1ccc2c(c1)OCO2	5.79*	·	1.2	9.3	0.79	-0.227	11540*	·	2836*
CC1CCCC(NC(=O)COC(=O)CCC2CCCC2)C1C (stereo unspecified)	·	43.9	·	·	·	·	·	·	·
CCOc1ccccc1-c1nc(SCC(=O)O)n[nH]1	3.82*	·	-4.6	-2.1	0.0172	0.752	5488	1396	2648
CCC(Sc1nc(=O)cc(N)n1CCc1ccccc1)C(=O)Nc1ccccc1C#N (stereo unspecified)	5.2*	·	1.9	-0.8	-0.941	0.368	3424*	1792	2588
COc1ccc(CNS(=O)(=O)c2ccc(OC)cc2)cc1	0.0801	56.4	18.2	-3.4	0.749	0.105	·	·	·
SMILES	D1 allo mod	mHtt clearance	HEK293 NFkB inh	Jurkat tox 60K	M1 agonist	M1 antagonist	D1 mod confirm	D1 ag no DA	Isoprot counter
O=c1c2c(-c3ccccc3)csc2nc2n1CCC2	0.101	·	7.7	-5.0	0.312	-0.119	·	·	·
CCCc1cc(Nc2cccc(OC)c2)n2ncnc2n1	5.19*	21.0	15.1	-1.8	0.775	1.1	10608*	·	2992*
CCc1nc(N(CC)CC)c2oc3ccccc3c2n1	3.15*	·	20.9	·	-0.0934	-0.284	3956	·	2764
Cn1ncc(Cl)c1C(=O)Nc1ccc(Cl)cn1	·	25.4	·	·	·	·	·	·	·
CCCCCn1c(SCCc2ccccc2)nc2c1c(=O)[nH]c(=O)n2C	5.52*	·	18.4	9.8	0.353	0.224	12580*	1568	4052*
O=C1OC(N2CCN(C(=O)C3CCCO3)CC2)c2ccccc21 (stereo unspecified)	-0.505	·	18.1	4.2	0.0228	-0.891	·	·	·
Nc1nc2n(n1)C(c1cccc(Br)c1)CC(c1ccccc1)N2 (stereo unspecified)	36.7*	-27.4	22.6	1.3	0.00571	-0.639	18056*	1512	4120*
CC(=O)C(C)Oc1ccc2c3c(c(=O)oc2c1)CCCC3 (stereo unspecified)	7.76*	-18.3	6.5	-1.0	-0.0328	-1.08	8432*	·	3280*
COCCCNC(=O)CN(Cc1ccc(Cl)cc1)S(C)(=O)=O	9.19*	15.9	23.4	6.0	0.616	-0.119	5504	1488	2592
O=C(CS(=O)(=O)Cc1ccccc1)Nc1ccc(Cl)cn1	·	22.9	·	·	·	·	·	·	·
Cc1[nH]nc2c1C(c1ccc(F)cc1)C1=C(CC(C)(C)CC1=O)N2 (stereo unspecified)	6.27*	·	5.4	-3.1	0.956	-0.0036	12860*	1600	2756
Cc1nn(CC(=O)Nc2cccnc2N2CCOCC2)c(=O)c2ccccc12	-0.751	·	14.1	·	-0.0522	0.652	·	·	·
N#CC12CCCCC1CC1CCCCC1(C#N)N2Cc1cccnc1 (stereo unspecified)	·	-22.6	·	·	-0.666	-0.944	·	·	·
COc1ccc(C2NC(=O)CS2)cc1OC (stereo unspecified)	5.76*	23.8	16.6	-2.9	0.0265	-0.162	13168*	·	3256*
CCCOc1ccc(C(O)(CCC)CCN2CCCCC2)cc1 (stereo unspecified)	·	37.7	·	·	·	·	·	·	·
CC1CCCCN1C(=O)CSc1nc(C2CC2)nc2c1cnn2-c1ccccc1 (stereo unspecified)	4.01*	·	13.4	·	-0.844	-0.322	7396*	1340	2820
O=C(Nc1cccnc1)c1cnn2c(C(F)F)cc(C3CC3)nc12	5.01*	·	2.6	4.1	0.605	-2.25	16636*	1580	3600*
Cc1ccc(CN(C(=O)Cn2nnc3ccccc32)C(C(=O)NCc2ccco2)c2ccc(C)o2)cc1 (stereo unspecified)	·	18.7	·	·	·	·	·	·	·
CCn1c(=O)c2c(n3cnnc13)-c1ccccc1CC21CCCCC1	26.1*	-37.4	7.0	-2.8	0.149	0.00965	16572*	1652	4360*
COc1ccc(C2C(C(=O)Nc3cc(C)on3)c3ccccc3C(=O)N2C)cc1OC (stereo unspecified)	0.573	-14.5	5.8	·	0.00943	0.788	·	·	·
